Screening results deposited in PubChem by Broad Institute.
This is one part of a sample in which hits are shown more often than they occur.
STK33 kinase inh – inhibitors of human STK33 kinase; 320,000 compounds, 0.073% hits; inhibition, % at 10 µM; AID 2661; Q9BYT3; purified STK33, MBP phosphorylation, ADP-Glo luminescence;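 active means inhibition at or above 25%, using the most active replicate where run in duplicate; inactive means inhibition below 25%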
GSK3A inh – human GSK-3 alpha kinase inhibition; P49840; ADP-Glo luminescence, 60 min; inhibition, % at 10 µM; 320,000 compounds, 0.1% hits; AID 2650;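 active means more than half of replicates show inhibition above 20%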;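 further: GST-tagged GSK-3 alpha with peptide substrate and 25 µM ATP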
DYRK1A inh – inhibitors of rat Dyrk1A kinase; Q63470; ADP-Glo luminescence, NFATc1 peptide; inhibition, % at 12.5 µM; 310,000 compounds, 0.43% hits; AID 504441; in the data active means inhibition above about 50%
CDK5 p35 inh – inhibitors of human CDK5/p35 kinase; Q00535+Q15078; Recombinant CDK5/p35, ADP-Glo luminescence, 60 min; inhibition, % at 10 µM; 330,000 compounds, 0.01% hits; AID 488839;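 active means highest replicate inhibition of at least 50% and at least 75% of replicates reaching 50%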
Target sequence (Q00535 whole entry, looked up): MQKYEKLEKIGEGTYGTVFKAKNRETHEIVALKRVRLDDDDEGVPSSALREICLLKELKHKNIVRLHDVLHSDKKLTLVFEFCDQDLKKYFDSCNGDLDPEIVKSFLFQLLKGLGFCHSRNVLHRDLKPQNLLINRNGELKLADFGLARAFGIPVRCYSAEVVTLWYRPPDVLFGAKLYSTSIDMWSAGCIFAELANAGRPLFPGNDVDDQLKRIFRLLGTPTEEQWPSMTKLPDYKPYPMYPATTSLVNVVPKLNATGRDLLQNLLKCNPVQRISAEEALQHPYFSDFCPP
Target sequence (Q15078 whole entry, looked up): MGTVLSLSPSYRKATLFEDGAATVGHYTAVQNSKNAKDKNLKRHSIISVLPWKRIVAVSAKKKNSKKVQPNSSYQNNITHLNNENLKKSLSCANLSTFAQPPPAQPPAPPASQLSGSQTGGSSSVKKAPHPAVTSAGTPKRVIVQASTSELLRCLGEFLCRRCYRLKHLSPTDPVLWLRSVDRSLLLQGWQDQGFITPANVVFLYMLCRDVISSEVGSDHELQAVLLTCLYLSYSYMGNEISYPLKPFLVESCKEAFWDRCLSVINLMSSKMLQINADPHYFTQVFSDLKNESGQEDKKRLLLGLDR
GSK3beta inhib – blocks human GSK3beta kinase activity. P49841. GST-GSK3beta kinase, ADP-Glo luminescence, 60 min; stronger effect = lower value. activity score (negative = inhibition), % at 10 µM. 300,000 compounds, 0.038% hits. AID 2097;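 active means more than half of replicate wells score below -50%, meaning over 50% inhibition versus plate controls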
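Test system: GST-fused GSK3beta enzyme, cell-free | Quantity: 1.6 ng GST-GSK3beta enzyme per well | Reagent: 25 µM ATP with peptide substrate | Schedule: 60 min enzyme reaction, room temperature | Signal: Luminescent ADP-Glo measurement of ADP formed | Read-out basis: Score relative to plate controls | Control set: DMSO and 20 µM GW8510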
Of the large screens only hits and unclear results are named; the others gave an inactive call.

O=C(CCl)Oc1ccc2occ(C(=O)c3cccs3)c2c1	GSK3A inh 70, GSK3beta inhib -72
NC(=O)CC(NC(=O)c1ccc(Br)cc1)c1ccc(N2CCN(c3ccccn3)CC2)c([N+](=O)[O-])c1 (centres undefined)	none
Cc1nn(C)c2ncc(C(N)=O)c(Oc3cccnc3)c12	none
O=C(Nc1cccc2c1C(=O)NC2=O)c1cccc(N2C(=O)CCC2=O)c1	none
CCN(CC)S(=O)(=O)c1ccc(N2CCOCC2)c(NC(=O)C(=O)c2c(-c3ccccc3)cc3ccccn23)c1	none
Cn1c(=O)c2[nH]c(CCCC(=O)O)nc2n(Cc2ccccc2)c1=S	GSK3A inh 84, GSK3beta inhib -51
Cc1n[nH]c(=O)c2c(NC(=O)CSc3nnnn3-c3ccc(O)cc3)oc(C)c12	none (no result: GSK3beta inhib)
CCOC(=O)C1=C(C)Nc2ncnn2C1c1ccccc1F (centres undefined)	none
O=C(Nc1sccc1C(=O)N1CCOCC1)c1cccnc1	GSK3A inh 54
CCOc1cccc(-c2c(C(=O)N/N=C(\C)c3ccncc3)nnn2-c2nonc2N)c1	GSK3A inh 69
CC12CCC(C(=O)Nc3nccs3)(OC1=O)C2(C)C (centres undefined)	none
Cc1csc(NC(=O)CS(=O)(=O)Cc2ccccc2)n1	none
CCOC(=O)Cc1nnc(NC(=O)COc2ccc(C)cc2)s1	STK33 kinase inh 27
CCOc1ccc2nc3cc(N=Nc4ccc(N)nc4N)ccc3c(N)c2c1	CDK5 p35 inh 62 (no result: STK33 kinase inh, GSK3A inh, GSK3beta inhib)
CCn1c(SCC(=O)NC2CCCC2)nnc1-c1ccncc1	none
COc1ccc(-c2onc3ccc(C(=O)/C=C/N(C)C)cc23)cc1	STK33 kinase inh 31
COc1ccc(OCC(=O)N(C)Cc2ccccc2)cc1	none
CC(=O)C1=C(c2ccc(Br)cc2)C(=O)c2ccccc2C1=O	DYRK1A inh 76
CCOc1cccc(-c2c(C(=O)N/N=C/c3ccncc3)nnn2-c2nonc2N)c1	DYRK1A inh 60
CCCN(CCC)CCCNc1ccc2nnc(-c3ccc(F)cc3)n2n1	GSK3A inh 56
COCC(=O)Nc1cc(Cl)ccc1C(F)(F)F	none (no result: DYRK1A inh, CDK5 p35 inh)
O=c1[nH]c(/C=C2\C=Nc3ccccc32)c(O)n1Cc1ccccc1F	none
O=C(NC1CCSc2ccccc21)c1ccccc1Cl (centres undefined)	none
O=C(CN1C(=O)CCC1=O)Nc1cccc2c1C(=O)NC2=O	GSK3A inh 98, GSK3beta inhib -80
CCN(CC)c1ccc(N=Nc2ncn[nH]2)cc1	none
CCC(Sc1ccc2nnc(-c3ccc(OC)c(OC)c3)n2n1)C(=O)O (centres undefined)	STK33 kinase inh 38
CC(=O)c1ccc(N=Nc2c(C)[nH][nH]c2=O)cc1	none
Cc1[nH][nH]c(=O)c1N=Nc1ccc(S(N)(=O)=O)cc1	GSK3A inh 59 (no result: DYRK1A inh, CDK5 p35 inh)
O=C(Nc1ccc2ccccc2c1)c1ccccc1F	none
Clc1cncc(Cl)c1N/N=C/c1ccncc1	CDK5 p35 inh 52 (no result: STK33 kinase inh, GSK3A inh)
CN(C)/C=C/C(=O)c1ccc2noc(-c3cccc(F)c3)c2c1	STK33 kinase inh 35
CC1(C)OC2CC3C4CCC5=CC(=O)CCC5(C)C4(F)C(O)CC3(C)C2(C(=O)CO)O1 (centres undefined)	none (no result: STK33 kinase inh, GSK3A inh, GSK3beta inhib)
Cc1ccc2[nH]c3c(Cl)ncnc3c2c1	none
COc1ccc(NC(C)=O)cc1S(=O)(=O)Nc1ccccc1C(=O)NCCc1ccccc1	none
COC(=O)c1nnn(-c2nonc2N)c1CN1CCc2ccccc21	GSK3A inh 64
COc1ccc2c(Cl)c(C(=O)N/N=C/c3ccc4c(c3)OCO4)sc2c1	none
COC(=O)CSc1ccc2nnc(-c3ccc(F)cc3)n2n1	GSK3A inh 60, GSK3beta inhib -78
COc1cccc2c1cc1c(=O)n(CC(=O)NCCCN3CCCCC3)nc(C)n12	GSK3beta inhib -60
CCOC(=O)N1CCN(C(=O)c2cn(-c3ccc(C)c(C)c3)c(=O)c3ccccc23)CC1	none (no result: STK33 kinase inh, GSK3A inh, GSK3beta inhib)
O=c1[nH]cnc2ccc([N+](=O)[O-])cc12	none
CCOC(=O)C1CCCN(c2c(NCCc3cccc(C)c3)c(=O)c2=O)C1 (centres undefined)	none
CCOC(=O)c1nnn(-c2nonc2N)c1-c1ccc(OCC)cc1	GSK3A inh 50
N=C1/C(=C/c2ccc(-c3cccc(C(=O)O)c3)o2)C(=O)N=C2SC(CC(=O)N3CCOCC3)=NN12	DYRK1A inh 79
Oc1ccccc1/C=N/n1c(-c2ccccc2)n[nH]c1=S	none
Oc1ccc(/C=N/Nc2cccc(Cl)n2)c(O)c1	none
c1cncc(-c2nc(-c3cccs3)cs2)c1	none
C/C(=N\NC(=O)c1nnn(-c2nonc2N)c1-c1cccs1)c1cccc(O)c1	GSK3A inh 66
N#C/C(=C\c1ccc(O)c(Br)c1)C(=O)NCc1ccccc1	DYRK1A inh 86
Cn1c(=O)c2[nH]c(CCCc3nc4ccccc4[nH]3)nc2n(C)c1=O	none (no result: STK33 kinase inh, GSK3A inh, GSK3beta inhib)
Cc1ccc(-c2nc(NCc3ccc(F)cc3)n(S(C)(=O)=O)n2)cc1	none
COCCn1c(SCC(=O)Nc2ccc(Cl)cn2)nc2ccccc21	GSK3beta inhib -76
CC(=O)c1cc2ccc(O)cc2oc1=O	none
CCN(CC)CC(=O)N(CC(=O)Nc1c(C)cc(C)cc1C)C1CCCCC1	none
COc1ccccc1N=c1oc2cc(O)ccc2cc1C(=O)NCC1CCCO1 (centres undefined)	none
NS(=O)(=O)c1ccc(NC(=S)N2CCN(c3cccc(Cl)c3)CC2)cc1	none
CN1CCN(c2nc(-c3ccccc3O)nc3ccccc23)CC1	STK33 kinase inh 32
CCOc1ccc(C(=O)NC(=S)Nc2cccnc2)cc1[N+](=O)[O-]	none
COc1ccc(Nc2nccc(-c3ccc(C#N)cc3)n2)cc1	CDK5 p35 inh 55
O=C(c1cc(-c2cccnc2)nc2ccc(Br)cc12)N1CCN(c2ncccn2)CC1	none
CN(C)CCCNc1nc(N)c([N+](=O)[O-])c(NC2CCCCC2)n1	GSK3A inh 98, GSK3beta inhib -81
CC1(C)Cc2cccc(C(=O)Nc3ccncc3)c2O1	GSK3A inh 73
CC(C)c1ccc(/C=C/C(=O)Nc2nc3ccc([N+](=O)[O-])cc3s2)cc1	none
CCOc1ccc(-c2csc3ncn(-c4ccc(OC)cc4)c(=O)c23)cc1	none (no result: DYRK1A inh)
Cc1ccc(C)c(NC(=O)CN(C)C(=O)c2ccccc2OCc2c(C)noc2C)c1	none (no result: GSK3beta inhib)
CCCNC(=O)NC(=O)COC(=O)c1ccc(S(=O)(=O)N(C)c2ccccc2OC)cc1	none
OCCN1CCN(c2nc(-c3ccccc3O)nc3ccccc23)CC1	STK33 kinase inh 40
CCn1c2ccccc2c2nc3ccccc3nc21	none
O=C(Nc1cccc2ncccc12)c1cc([N+](=O)[O-])ccc1Cl	none
Nc1nc(NCCO)nc(NC2CCCCC2)c1[N+](=O)[O-]	GSK3A inh 86
Nc1nc(NCCOCCO)nc(NC2CCCCC2)c1[N+](=O)[O-]	GSK3A inh 52
CC1=C(C(=O)OC(C)C)C(c2c[nH]c3ccccc23)n2ncnc2N1 (centres undefined)	GSK3A inh 93
Cc1cccc(N=c2oc3cc(O)ccc3cc2C(N)=O)c1	GSK3A inh 56
Cc1cn(C2OC(CC(=O)Oc3ccccc3)C(O)C2O)c(=O)[nH]c1=O (centres undefined)	GSK3A inh 52
